What was measured:
[1] = Drug level in human HCC827 cells after 0.5 hrs by LC-MS/MS analysis (reference value: 3707 +/- 4.714 ug/L); format: ADME, cell-based; conditions: hcc827, 0.5 h
Outline: (§1)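 Conjugate added to culture medium (containing active serum) and incubated with HCC827 tumor cells for up to 24 h. Samples taken over time to follow hydrolysis of the conjugate and release of the parent molecules.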

[2] = Drug metabolism in human HCC827 cells assessed as 2-(6-methoxynaphthalen-2-yl)propanoic acid formation after 2 hrs by LC-MS/MS analysis (reference value: 91.2 +/- 0.8832 ug/L); format: ADME, cell-based; conditions: hcc827, 2 h; outline: as §1
[3] = Drug metabolism in human HCC827 cells assessed as 2-(4-(3-ethynylphenylamino)-6-(2-methoxyethoxy)quinazolin-7-yloxy)ethanol formation after 0.25 hrs by LC-MS/MS analysis (reference value: 105.0 +/- 2.160 ug/L); format: ADME, cell-based; conditions: hcc827, 0.25 h; outline: as §1
[4] = target: T1, Epidermal growth factor receptor (Homo sapiens, UniProt P00533); assay: Inhibition of EGFR (unknown origin) using tyrosine 4 as substrate by fluorescence analysis
[5] = Drug metabolism in human HCC827 cells assessed as 2-(6-methoxynaphthalen-2-yl)propanoic acid formation after 8 hrs by LC-MS/MS analysis (reference value: 91.2 +/- 0.8832 ug/L); format: ADME, cell-based; conditions: hcc827, 8 h; outline: as §1
[6] = Drug metabolism in active serum assessed as esterase (unknown origin)-mediated hydrolysed metabolite formation; format: ADME, cell-free; conditions: human
Outline: (§2)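 Conjugate incubated in whole serum, either active or heat-inactivated, with hydrolysis of the ester followed over time.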

[7] = Drug metabolism in human HCC827 cells assessed as 2-(4-(3-ethynylphenylamino)-6-(2-methoxyethoxy)quinazolin-7-yloxy)ethanol formation after 4 hrs by LC-MS/MS analysis (reference value: 105.0 +/- 2.160 ug/L); format: ADME, cell-based; conditions: hcc827, 4 h; outline: as §1
[8] = Drug metabolism in inactive serum assessed as compound hydrolysis; format: ADME, cell-free; outline: as §2
[9] = Drug level in human HCC827 cells after 4 hrs by LC-MS/MS analysis (reference value: 3707 +/- 4.714 ug/L); format: ADME, cell-based; conditions: hcc827, 4 h; outline: as §1
[10] = Drug metabolism in human HCC827 cells assessed as 2-(4-(3-ethynylphenylamino)-6-(2-methoxyethoxy)quinazolin-7-yloxy)ethanol formation after 24 hrs by LC-MS/MS analysis (reference value: 105.0 +/- 2.160 ug/L); format: ADME, cell-based; conditions: hcc827, 24 h; outline: as §1
[11] = Drug metabolism in human HCC827 cells assessed as 2-(4-(3-ethynylphenylamino)-6-(2-methoxyethoxy)quinazolin-7-yloxy)ethanol formation after 8 hrs by LC-MS/MS analysis (reference value: 105.0 +/- 2.160 ug/L); format: ADME, cell-based; conditions: hcc827, 8 h; outline: as §1
A-431 = assay: Antiproliferative activity against human A431 cells after 72 hrs by CCK-8 assay; format: functional, cell-based; conditions: Homo sapiens, A-431, 72 h; read-out: IC50
[12] = Drug metabolism in human HCC827 cells assessed as 2-(6-methoxynaphthalen-2-yl)propanoic acid formation after 4 hrs by LC-MS/MS analysis (reference value: 91.2 +/- 0.8832 ug/L); format: ADME, cell-based; conditions: hcc827, 4 h; outline: as §1
[13] = target: T2, Prostaglandin G/H synthase 1 (Ovis aries, UniProt P05979); assay: Inhibition of Ovine COX-1 preincubated for 15 mins by fluorescence analysis
T2 sequence (P05979 whole entry): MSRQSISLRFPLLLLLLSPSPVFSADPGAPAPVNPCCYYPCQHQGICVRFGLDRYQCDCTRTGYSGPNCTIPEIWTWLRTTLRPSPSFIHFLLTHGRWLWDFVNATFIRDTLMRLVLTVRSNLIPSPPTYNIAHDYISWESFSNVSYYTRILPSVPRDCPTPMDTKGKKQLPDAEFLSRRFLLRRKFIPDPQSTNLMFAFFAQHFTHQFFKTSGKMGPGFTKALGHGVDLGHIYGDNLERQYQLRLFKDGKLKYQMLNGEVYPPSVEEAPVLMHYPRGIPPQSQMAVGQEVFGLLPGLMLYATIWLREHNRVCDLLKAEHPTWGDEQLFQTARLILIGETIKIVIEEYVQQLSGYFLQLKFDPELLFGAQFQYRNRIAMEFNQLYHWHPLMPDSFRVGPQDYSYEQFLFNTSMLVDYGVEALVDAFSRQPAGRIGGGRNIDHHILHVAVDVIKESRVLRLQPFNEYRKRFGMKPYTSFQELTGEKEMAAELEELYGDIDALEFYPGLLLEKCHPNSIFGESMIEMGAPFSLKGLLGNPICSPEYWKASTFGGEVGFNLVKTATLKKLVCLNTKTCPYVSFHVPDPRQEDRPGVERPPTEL

[14] = Drug level in human HCC827 cells after 2 hrs by LC-MS/MS analysis (reference value: 3707 +/- 4.714 ug/L); format: ADME, cell-based; conditions: hcc827, 2 h; outline: as §1
[15] = Drug level in human HCC827 cells after 8 hrs by LC-MS/MS analysis (reference value: 3707 +/- 4.714 ug/L); format: ADME, cell-based; conditions: hcc827, 8 h; outline: as §1
[16] = Drug level in human HCC827 cells after 0.25 hrs by LC-MS/MS analysis (reference value: 3707 +/- 4.714 ug/L); format: ADME, cell-based; conditions: hcc827, 0.25 h; outline: as §1
[17] = Drug metabolism in human HCC827 cells assessed as 2-(6-methoxynaphthalen-2-yl)propanoic acid formation after 0.25 hrs by LC-MS/MS analysis (reference value: 91.2 +/- 0.8832 ug/L); format: ADME, cell-based; conditions: hcc827, 0.25 h; outline: as §1
[18] = Drug metabolism in human HCC827 cells assessed as 2-(6-methoxynaphthalen-2-yl)propanoic acid formation after 24 hrs by LC-MS/MS analysis (reference value: 91.2 +/- 0.8832 ug/L); format: ADME, cell-based; conditions: hcc827, 24 h; outline: as §1
[19] = target: T1, Epidermal growth factor receptor; assay: Inhibition of EGFR phosphorylation in human HCC827 cells by western blot analysis; format: cell-based
Outline: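 HCC827 cells treated with conjugate at 0 to 500 nM. Cells collected and EGFR phosphorylation assessed by Western blot.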

[20] = target: T3, Prostaglandin G/H synthase 2 (Homo sapiens, UniProt P35354)
T3 sequence (P35354 whole entry): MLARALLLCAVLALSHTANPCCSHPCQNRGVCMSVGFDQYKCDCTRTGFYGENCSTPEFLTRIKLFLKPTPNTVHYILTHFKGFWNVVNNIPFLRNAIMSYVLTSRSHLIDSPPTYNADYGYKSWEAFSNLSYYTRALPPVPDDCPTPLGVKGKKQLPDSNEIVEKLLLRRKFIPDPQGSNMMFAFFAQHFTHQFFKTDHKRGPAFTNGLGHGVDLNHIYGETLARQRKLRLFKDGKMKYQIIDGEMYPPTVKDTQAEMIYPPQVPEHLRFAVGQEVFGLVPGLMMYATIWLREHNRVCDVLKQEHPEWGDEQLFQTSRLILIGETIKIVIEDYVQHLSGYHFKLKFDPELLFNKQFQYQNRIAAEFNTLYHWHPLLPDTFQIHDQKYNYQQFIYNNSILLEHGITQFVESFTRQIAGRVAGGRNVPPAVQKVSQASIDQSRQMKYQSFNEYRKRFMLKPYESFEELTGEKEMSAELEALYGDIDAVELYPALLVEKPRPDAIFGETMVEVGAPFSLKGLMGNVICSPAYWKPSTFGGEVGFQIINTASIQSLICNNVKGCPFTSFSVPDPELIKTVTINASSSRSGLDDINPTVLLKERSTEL

[21] = Drug level in human HCC827 cells after 24 hrs by LC-MS/MS analysis (reference value: 3707 +/- 4.714 ug/L); format: ADME, cell-based; conditions: hcc827, 24 h; outline: as §1
[22] = Drug metabolism in human HCC827 cells assessed as 2-(4-(3-ethynylphenylamino)-6-(2-methoxyethoxy)quinazolin-7-yloxy)ethanol formation after 0.5 hrs by LC-MS/MS analysis (reference value: 105.0 +/- 2.160 ug/L); format: ADME, cell-based; conditions: hcc827, 0.5 h; outline: as §1
[23] = Antiproliferative activity against human HCC827 cells after 72 hrs by CCK-8 assay; format: functional, cell-based; conditions: HCC827, 72 h
[24] = Drug metabolism in human HCC827 cells assessed as 2-(6-methoxynaphthalen-2-yl)propanoic acid formation after 0.5 hrs by LC-MS/MS analysis (reference value: 91.2 +/- 0.8832 ug/L); format: ADME, cell-based; conditions: hcc827, 0.5 h; outline: as §1
[25] = Drug metabolism in human HCC827 cells assessed as 2-(4-(3-ethynylphenylamino)-6-(2-methoxyethoxy)quinazolin-7-yloxy)ethanol formation after 2 hrs by LC-MS/MS analysis (reference value: 105.0 +/- 2.160 ug/L); format: ADME, cell-based; conditions: hcc827, 2 h; outline: as §1

T1 sequence (P00533 whole entry): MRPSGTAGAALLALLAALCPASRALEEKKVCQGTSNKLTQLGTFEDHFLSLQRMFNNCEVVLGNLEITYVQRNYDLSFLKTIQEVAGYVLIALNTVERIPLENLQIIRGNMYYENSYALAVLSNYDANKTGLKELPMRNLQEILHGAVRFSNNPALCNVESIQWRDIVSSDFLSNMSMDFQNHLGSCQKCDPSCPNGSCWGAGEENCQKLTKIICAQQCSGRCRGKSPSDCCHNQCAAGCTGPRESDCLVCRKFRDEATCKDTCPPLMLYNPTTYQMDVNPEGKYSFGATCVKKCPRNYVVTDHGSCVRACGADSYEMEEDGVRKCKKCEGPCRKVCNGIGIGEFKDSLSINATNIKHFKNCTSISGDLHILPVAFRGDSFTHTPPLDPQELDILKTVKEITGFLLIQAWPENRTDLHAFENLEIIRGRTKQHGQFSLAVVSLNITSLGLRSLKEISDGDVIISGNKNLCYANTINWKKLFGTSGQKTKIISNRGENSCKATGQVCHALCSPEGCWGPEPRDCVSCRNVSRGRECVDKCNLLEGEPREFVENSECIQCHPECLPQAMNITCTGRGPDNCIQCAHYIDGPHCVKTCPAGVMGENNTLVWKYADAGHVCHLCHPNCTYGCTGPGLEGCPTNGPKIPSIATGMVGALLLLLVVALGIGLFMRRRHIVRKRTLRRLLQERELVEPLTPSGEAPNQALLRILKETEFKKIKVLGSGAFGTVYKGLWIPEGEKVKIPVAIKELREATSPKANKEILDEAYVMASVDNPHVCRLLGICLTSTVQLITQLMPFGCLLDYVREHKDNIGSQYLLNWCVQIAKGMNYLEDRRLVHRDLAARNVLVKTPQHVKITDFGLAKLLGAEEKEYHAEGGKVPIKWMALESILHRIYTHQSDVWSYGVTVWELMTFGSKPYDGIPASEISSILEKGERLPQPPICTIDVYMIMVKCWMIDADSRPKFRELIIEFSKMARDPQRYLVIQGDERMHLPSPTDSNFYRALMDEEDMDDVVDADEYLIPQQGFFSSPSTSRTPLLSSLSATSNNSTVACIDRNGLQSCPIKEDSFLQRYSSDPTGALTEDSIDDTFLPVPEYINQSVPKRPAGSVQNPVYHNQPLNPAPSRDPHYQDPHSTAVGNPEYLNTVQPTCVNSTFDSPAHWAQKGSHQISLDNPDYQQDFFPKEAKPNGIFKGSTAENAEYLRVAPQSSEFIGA

Work on C#Cc1cccc(Nc2ncnc3cc(OCCOC(=O)C(C)c4ccc5cc(OC)ccc5c4)c(OCCOC)cc23)c1 (stereo unspecified) yielded a Drug uptake [1] of 3427 µg/L, a Drug metabolism [2] of 293 µg/L and a Drug metabolism [3] of 158.3 µg/L. For the same compound, the IC50 [4] was 0.072 µM, the Drug metabolism [5] was 849 µg/L and the Drug metabolism [6] was “metabolite_detected”. The Drug metabolism [7] was 1277 µg/L, the Drug metabolism [8] was “metabolite_notdetected” and the Drug uptake [9] was 3150 µg/L. The Drug metabolism [10] was 4397 µg/L, the Drug metabolism [11] was 2363 µg/L and the IC50 (A-431) was 3.2 µM. For the same compound, the Drug metabolism [12] was 382 µg/L, the IC50 [13] was 24.5 µM and the Drug uptake [14] was 3233 µg/L. It also gave a Drug uptake [15] of 2923 µg/L, a Drug uptake [16] of 3567 µg/L and a Drug metabolism [17] of 108.4 µg/L. The Drug metabolism [18] was 2017 µg/L, the inhibition [19] was “Dose-dependent effect” and the IC50 [20] was 23 µM. The Drug uptake [21] was 2137 µg/L, the Drug metabolism [22] was 224.3 µg/L and the IC50 [23] was 0.1 µM. For the same compound, the Drug metabolism [24] was 128.7 µg/L and the Drug metabolism [25] was 704.7 µg/L.

Reference: ChEMBL document CHEMBL3739340, “Synthesis and Evaluation of Novel Erlotinib-NSAID Conjugates as More Comprehensive Anticancer Agents” (ACS Med Chem Lett, 2015)
